Assay results reported in ChEMBL document CHEMBL4190252, “Synthesis, antitumor activity and CDK1 inhibiton of new thiazole nortopsentin analogues” (Eur J Med Chem, 2017).
Active and inactive are the calls of the source. The calls are words filed in the database; no cut-off is given here.

tested on: NCI/ADR-RES; assay: Growth inhibition of human NCI/ADR-RES cells incubated for 48 hrs by sulforhodamine B assay; format: functional; details: not given
How it was run: (§1)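 NCI full panel screen: five 10-fold dilutions (10^-4–10^-8 M). GI50 is the molar concentration giving 50% inhibition of net cell growth.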

Compound	GI50 [µM]
COCCn1cc(-c2csc(-c3c[nH]c4ccc(Br)cc34)n2)c2cccnc21	2.86

tested on: HT-29; assay: Growth inhibition of human HT-29 cells incubated for 48 hrs by sulforhodamine B assay; format: functional; details: HT-29, 48 h; how it was run: as §1

Compound	GI50 [µM]
COCCn1cc(-c2csc(-c3c[nH]c4ccc(Br)cc34)n2)c2cccnc21	3.36

tested on: MCF7; assay: Growth inhibition of human MCF7 cells incubated for 48 hrs by sulforhodamine B assay; format: functional; details: MCF7, 48 h; how it was run: as §1

Compound	GI50 [µM]
COCCn1cc(-c2csc(-c3c[nH]c4ccc(Br)cc34)n2)c2cccnc21	1.79

tested on: SNB-19; assay: Growth inhibition of human SNB19 cells incubated for 48 hrs by sulforhodamine B assay; format: functional; details: SNB-19, 48 h
How it was run: (§2)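 NCI full-panel human tumour cell screen. Cells were exposed to five 10-fold dilutions from 10^-4 to 10^-8 M. GI50 is the molar concentration giving 50% inhibition of net cell growth, and a mean graph midpoint was calculated across the panel.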

Compound	GI50 [µM]
COCCn1cc(-c2csc(-c3c[nH]c4ccc(Br)cc34)n2)c2cccnc21	12.2

tested on: HOP-62; assay: Growth inhibition of human HOP62 cells incubated for 48 hrs by sulforhodamine B assay; format: functional; details: HOP-62, 48 h; how it was run: as §1

Compound	GI50 [µM]
COCCn1cc(-c2csc(-c3c[nH]c4ccc(Br)cc34)n2)c2cccnc21	7.98

tested on: IGROV-1; assay: Growth inhibition of human IGROV1 cells incubated for 48 hrs by sulforhodamine B assay; format: functional; details: IGROV-1, 48 h; how it was run: as §1

Compound	GI50 [µM]
COCCn1cc(-c2csc(-c3c[nH]c4ccc(Br)cc34)n2)c2cccnc21	4.06

tested on: HCT-15; assay: Growth inhibition of human HCT15 cells incubated for 48 hrs by sulforhodamine B assay; format: functional; details: HCT-15, 48 h; how it was run: as §1

Compound	GI50 [µM]
COCCn1cc(-c2csc(-c3c[nH]c4ccc(Br)cc34)n2)c2cccnc21	3.14

tested on: HCT-116; assay: Growth inhibition of human HCT116 cells incubated for 48 hrs by sulforhodamine B assay; format: functional; details: HCT-116, 48 h; how it was run: as §1

Compound	GI50 [µM]
COCCn1cc(-c2csc(-c3c[nH]c4ccc(Br)cc34)n2)c2cccnc21	3.84

tested on: MDA-MB-468; assay: Growth inhibition of human MDA-MB-468 cells incubated for 48 hrs by sulforhodamine B assay; format: functional; details: MDA-MB-468, 48 h; how it was run: as §1

Compound	GI50 [µM]
COCCn1cc(-c2csc(-c3c[nH]c4ccc(Br)cc34)n2)c2cccnc21	2.34

tested on: SK-OV-3; assay: Growth inhibition of human SKOV3 cells incubated for 48 hrs by sulforhodamine B assay; format: functional; details: SK-OV-3, 48 h; how it was run: as §2

Compound	GI50 [µM]
COCCn1cc(-c2csc(-c3c[nH]c4ccc(Br)cc34)n2)c2cccnc21	13.9

tested on: NCI-H23; assay: Growth inhibition of human NCI-H23 cells incubated for 48 hrs by sulforhodamine B assay; format: functional; details: NCI-H23, 48 h; how it was run: as §1

Compound	GI50 [µM]
COCCn1cc(-c2csc(-c3c[nH]c4ccc(Br)cc34)n2)c2cccnc21	3.21

tested on: Hs-578T; assay: Growth inhibition of human Hs 578T cells incubated for 48 hrs by sulforhodamine B assay; format: functional; details: not given; how it was run: as §1

Compound	GI50 [µM]
COCCn1cc(-c2csc(-c3c[nH]c4ccc(Br)cc34)n2)c2cccnc21	4.44

tested on: A498; assay: Growth inhibition of human A498 cells incubated for 48 hrs by sulforhodamine B assay; format: functional; details: A498, 48 h; how it was run: as §1

Compound	GI50 [µM]
COCCn1cc(-c2csc(-c3c[nH]c4ccc(Br)cc34)n2)c2cccnc21	3.02

tested on: Malme-3M; assay: Growth inhibition of human MALME-3M cells incubated for 48 hrs by sulforhodamine B assay; format: functional; details: not given; how it was run: as §1

Compound	GI50 [µM]
COCCn1cc(-c2csc(-c3c[nH]c4ccc(Br)cc34)n2)c2cccnc21	3.66

tested on: SR; assay: Growth inhibition of human SR cells incubated for 48 hrs by sulforhodamine B assay; format: functional; details: not given; how it was run: as §2

Compound	GI50 [µM]
COCCn1cc(-c2csc(-c3c[nH]c4ccc(Br)cc34)n2)c2cccnc21	3.25

tested on: OVCAR-5; assay: Growth inhibition of human OVCAR5 cells incubated for 48 hrs by sulforhodamine B assay; format: functional; details: OVCAR-5, 48 h; how it was run: as §1

Compound	GI50 [µM]
COCCn1cc(-c2csc(-c3c[nH]c4ccc(Br)cc34)n2)c2cccnc21	4.83

tested on: U-251; assay: Growth inhibition of human U251 cells incubated for 48 hrs by sulforhodamine B assay; format: functional; details: U-251, 48 h; how it was run: as §2

Compound	GI50 [µM]
COCCn1cc(-c2csc(-c3c[nH]c4ccc(Br)cc34)n2)c2cccnc21	6.18

tested on: LOX IMVI; assay: Growth inhibition of human LOXIMVI cells incubated for 48 hrs by sulforhodamine B assay; format: functional; details: not given; how it was run: as §1

Compound	GI50 [µM]
COCCn1cc(-c2csc(-c3c[nH]c4ccc(Br)cc34)n2)c2cccnc21	2.67

tested on: K562; assay: Growth inhibition of human K562 cells incubated for 48 hrs by sulforhodamine B assay; format: functional; details: K562, 48 h; how it was run: as §1

Compound	GI50 [µM]
COCCn1cc(-c2csc(-c3c[nH]c4ccc(Br)cc34)n2)c2cccnc21	3.6

tested on: NCI-H522; assay: Growth inhibition of human NCI-H522 cells incubated for 48 hrs by sulforhodamine B assay; format: functional; details: NCI-H522, 48 h; how it was run: as §1

Compound	GI50 [µM]
COCCn1cc(-c2csc(-c3c[nH]c4ccc(Br)cc34)n2)c2cccnc21	2.17

tested on: PC-3; assay: Growth inhibition of human PC3 cells incubated for 48 hrs by sulforhodamine B assay; format: functional; details: PC-3, 48 h; how it was run: as §1

Compound	GI50 [µM]
COCCn1cc(-c2csc(-c3c[nH]c4ccc(Br)cc34)n2)c2cccnc21	3.68

tested on: OVCAR-8; assay: Growth inhibition of human OVCAR8 cells incubated for 48 hrs by sulforhodamine B assay; format: functional; details: OVCAR-8, 48 h; how it was run: as §1

Compound	GI50 [µM]
COCCn1cc(-c2csc(-c3c[nH]c4ccc(Br)cc34)n2)c2cccnc21	5.35

tested on: 786-0; assay: Growth inhibition of human 786-0 cells incubated for 48 hrs by sulforhodamine B assay; format: functional; details: 786-0, 48 h; how it was run: as §1

Compound	GI50 [µM]
COCCn1cc(-c2csc(-c3c[nH]c4ccc(Br)cc34)n2)c2cccnc21	4.03

tested on: A549; assay: Growth inhibition of human A549/ATCC cells incubated for 48 hrs by sulforhodamine B assay; format: functional; details: A549, 48 h; how it was run: as §1

Compound	GI50 [µM]
COCCn1cc(-c2csc(-c3c[nH]c4ccc(Br)cc34)n2)c2cccnc21	6.89

tested on: Panel NCI-60 (60 carcinoma cell lines); assay: Growth inhibition of human NCI60 cells at 10^-5 M incubated for 48 hrs by sulforhodamine B assay; format: functional, cell-based; details: not given

Compound	growth inhibition (GI)
COCCn1cc(-c2csc(-c3c[nH]c4ccc(Br)cc34)n2)c2cccnc21	Active

tested on: BT-549; assay: Growth inhibition of human BT549 cells incubated for 48 hrs by sulforhodamine B assay; format: functional; details: BT-549, 48 h; how it was run: as §1

Compound	GI50 [µM]
COCCn1cc(-c2csc(-c3c[nH]c4ccc(Br)cc34)n2)c2cccnc21	4.8

tested on: MCF7; assay: Induction of apoptosis in human MCF7 cells assessed as viable cells at 2 x 10^-6 M after 72 hrs by Annexin V/propidium iodide double staining-based flow cytometry (reference value: 98.9%); format: functional; details: MCF7, 72 h, read-out: Activity
How it was run: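 MCF-7 cells were grown in RPMI with 10% FBS, 2 mM L-glutamine and antibiotics at 37 °C in 5% CO2. They were seeded at 2.0 x 10^5 cells/cm2 in triplicate, left to adhere overnight, then treated for 72 h; DMSO 0.1% served as vehicle. Trypsinised cells at 2.0 x 10^5/mL were stained with annexin V-FITC and PI for 15 min at room temperature in the dark. At least 1.0 x 10^4 cells were gated into viable, early apoptotic, late apoptotic and necrotic quadrants.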

Compound	viability at 2 µM [%]
COCCn1cc(-c2csc(-c3c[nH]c4ccc(Br)cc34)n2)c2cccnc21	63.6

tested on: SN12C; assay: Growth inhibition of human SN12C cells incubated for 48 hrs by sulforhodamine B assay; format: functional; details: not given; how it was run: as §2

Compound	GI50 [µM]
COCCn1cc(-c2csc(-c3c[nH]c4ccc(Br)cc34)n2)c2cccnc21	7.72

tested on: COLO 205; assay: Growth inhibition of human COLO205 cells incubated for 48 hrs by sulforhodamine B assay; format: functional; details: COLO 205, 48 h; how it was run: as §1

Compound	GI50 [µM]
COCCn1cc(-c2csc(-c3c[nH]c4ccc(Br)cc34)n2)c2cccnc21	3.22

tested on: HOP-92; assay: Growth inhibition of human HOP92 cells incubated for 48 hrs by sulforhodamine B assay; format: functional; details: HOP-92, 48 h; how it was run: as §1

Compound	GI50 [µM]
COCCn1cc(-c2csc(-c3c[nH]c4ccc(Br)cc34)n2)c2cccnc21	4.39

tested on: ACHN; assay: Growth inhibition of human ACHN cells incubated for 48 hrs by sulforhodamine B assay; format: functional; details: not given; how it was run: as §1

Compound	GI50 [µM]
COCCn1cc(-c2csc(-c3c[nH]c4ccc(Br)cc34)n2)c2cccnc21	3.04

tested on: UACC-257; assay: Growth inhibition of human UACC257 cells incubated for 48 hrs by sulforhodamine B assay; format: functional; details: UACC-257, 48 h; how it was run: as §2

Compound	GI50 [µM]
COCCn1cc(-c2csc(-c3c[nH]c4ccc(Br)cc34)n2)c2cccnc21	8.69

tested on: SF-295; assay: Growth inhibition of human SF295 cells incubated for 48 hrs by sulforhodamine B assay; format: functional; details: SF-295, 48 h; how it was run: as §1

Compound	GI50 [µM]
COCCn1cc(-c2csc(-c3c[nH]c4ccc(Br)cc34)n2)c2cccnc21	2.83

tested on: UACC-62; assay: Growth inhibition of human UACC62 cells incubated for 48 hrs by sulforhodamine B assay; format: functional; details: UACC-62, 48 h; how it was run: as §2

Compound	GI50 [µM]
COCCn1cc(-c2csc(-c3c[nH]c4ccc(Br)cc34)n2)c2cccnc21	4.2

tested on: KM12; assay: Growth inhibition of human KM12 cells incubated for 48 hrs by sulforhodamine B assay; format: functional; details: KM12, 48 h; how it was run: as §1

Compound	GI50 [µM]
COCCn1cc(-c2csc(-c3c[nH]c4ccc(Br)cc34)n2)c2cccnc21	2.74

tested on: HCC 2998; assay: Growth inhibition of human HCC2998 cells incubated for 48 hrs by sulforhodamine B assay; format: functional; details: HCC 2998, 48 h; how it was run: as §1

Compound	GI50 [µM]
COCCn1cc(-c2csc(-c3c[nH]c4ccc(Br)cc34)n2)c2cccnc21	3.8
